Measurements taken from ChEMBL document CHEMBL1156941, “Discovery of small molecule isozyme non-specific inhibitors of mammalian acetyl-CoA carboxylase 1 and 2” (Bioorg Med Chem Lett, 2010).

Tests used:
[1] = molecular target: Acetyl-CoA carboxylase 2 (Homo sapiens, UniProt O00763); assay: Inhibition of human recombinant ACC2 expressed in CHO cells after 1 hr by fluorescence reader; assay type: cell-based
Method in brief: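 Purified recombinant human ACC2, from conditioned medium captured on avidin resin and eluted with biotin, then dialyzed. Compounds in DMSO, final DMSO 1%. Run 1 h at room temperature. ADP measured by Transcreener fluorescence polarization after a further 1 h.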

[2] = molecular target: Acetyl-CoA carboxylase 1 (Rattus norvegicus, UniProt P11497); assay: Inhibition of rat liver ACC1 after 7 mins by liquid scintillation counter
[3] = Oral bioavailability in rat at 5 mg/kg; assay type: ADME, organism-based; settings: in vivo
Method in brief: (§1)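 Rat pharmacokinetics. Intravenous dose 1 mg/kg, giving CL in mL/min/kg and Vdss in L/kg. Oral dose 5 mg/kg, giving Cmax in ng/mL, %F and t1/2 in h.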

[4] = Volume of distribution at steady state in rat at 1 mg/kg, iv; assay type: ADME, organism-based; parameters: dose 1 mg/kg, route intravenous; settings: in vivo, read-out: Vdss; method in brief: as §1
[5] = Clearance in rat at 1 mg/kg, iv; assay type: ADME, organism-based; parameters: dose 1 mg/kg, route intravenous; settings: in vivo; method in brief: as §1
[6] = Half life in rat at 5 mg/kg, po; assay type: ADME, organism-based; parameters: dose 5 mg/kg, route oral; settings: in vivo; method in brief: as §1
[7] = Cmax in rat at 5 mg/kg, po; assay type: ADME, organism-based; parameters: dose 5 mg/kg, route oral; settings: in vivo; method in brief: as §1
[8] = Clearance in rat at 1 mg/kg, iv administered with methylcellulose; assay type: ADME, organism-based; parameters: dose 1 mg/kg, route intravenous; settings: in vivo
[9] = Oral bioavailability in rat at 3 mg/kg administered with lipid emulsion; assay type: ADME, organism-based; settings: in vivo
[10] = Half life in Beagle dog at 1 mg/kg, iv administered with 40% PEG400 and 60% glycerol; assay type: ADME, organism-based, Canis lupus familiaris; parameters: dose 1 mg/kg, route intravenous; settings: in vivo
[11] = Volume of distribution at steady state in rat at 1 mg/kg, iv administered with methylcellulose; assay type: ADME, organism-based; parameters: dose 1 mg/kg, route intravenous; settings: in vivo, read-out: Vdss
[12] = Clearance in Beagle dog at 1 mg/kg, iv administered with 40% PEG400 and 60% glycerol; assay type: ADME, organism-based, Canis lupus familiaris; parameters: dose 1 mg/kg, route intravenous; settings: in vivo
[13] = Oral bioavailability in rat at 3 mg/kg administered with methylcellulose; assay type: ADME, organism-based; settings: in vivo
[14] = Half life in rat at 1 mg/kg, iv administered with methylcellulose; assay type: ADME, organism-based; parameters: dose 1 mg/kg, route intravenous; settings: in vivo
[15] = Oral bioavailability in rat at 3 mg/kg administered with spray-dried dispersion; assay type: ADME, organism-based; settings: in vivo
[16] = Volume of distribution at steady state in Beagle dog at 1 mg/kg, iv administered with 40% PEG400 and 60% glycerol; assay type: ADME, organism-based, Canis lupus familiaris; parameters: dose 1 mg/kg, route intravenous; settings: in vivo, read-out: Vdss

Chain of Acetyl-CoA carboxylase 2 (O00763 whole entry): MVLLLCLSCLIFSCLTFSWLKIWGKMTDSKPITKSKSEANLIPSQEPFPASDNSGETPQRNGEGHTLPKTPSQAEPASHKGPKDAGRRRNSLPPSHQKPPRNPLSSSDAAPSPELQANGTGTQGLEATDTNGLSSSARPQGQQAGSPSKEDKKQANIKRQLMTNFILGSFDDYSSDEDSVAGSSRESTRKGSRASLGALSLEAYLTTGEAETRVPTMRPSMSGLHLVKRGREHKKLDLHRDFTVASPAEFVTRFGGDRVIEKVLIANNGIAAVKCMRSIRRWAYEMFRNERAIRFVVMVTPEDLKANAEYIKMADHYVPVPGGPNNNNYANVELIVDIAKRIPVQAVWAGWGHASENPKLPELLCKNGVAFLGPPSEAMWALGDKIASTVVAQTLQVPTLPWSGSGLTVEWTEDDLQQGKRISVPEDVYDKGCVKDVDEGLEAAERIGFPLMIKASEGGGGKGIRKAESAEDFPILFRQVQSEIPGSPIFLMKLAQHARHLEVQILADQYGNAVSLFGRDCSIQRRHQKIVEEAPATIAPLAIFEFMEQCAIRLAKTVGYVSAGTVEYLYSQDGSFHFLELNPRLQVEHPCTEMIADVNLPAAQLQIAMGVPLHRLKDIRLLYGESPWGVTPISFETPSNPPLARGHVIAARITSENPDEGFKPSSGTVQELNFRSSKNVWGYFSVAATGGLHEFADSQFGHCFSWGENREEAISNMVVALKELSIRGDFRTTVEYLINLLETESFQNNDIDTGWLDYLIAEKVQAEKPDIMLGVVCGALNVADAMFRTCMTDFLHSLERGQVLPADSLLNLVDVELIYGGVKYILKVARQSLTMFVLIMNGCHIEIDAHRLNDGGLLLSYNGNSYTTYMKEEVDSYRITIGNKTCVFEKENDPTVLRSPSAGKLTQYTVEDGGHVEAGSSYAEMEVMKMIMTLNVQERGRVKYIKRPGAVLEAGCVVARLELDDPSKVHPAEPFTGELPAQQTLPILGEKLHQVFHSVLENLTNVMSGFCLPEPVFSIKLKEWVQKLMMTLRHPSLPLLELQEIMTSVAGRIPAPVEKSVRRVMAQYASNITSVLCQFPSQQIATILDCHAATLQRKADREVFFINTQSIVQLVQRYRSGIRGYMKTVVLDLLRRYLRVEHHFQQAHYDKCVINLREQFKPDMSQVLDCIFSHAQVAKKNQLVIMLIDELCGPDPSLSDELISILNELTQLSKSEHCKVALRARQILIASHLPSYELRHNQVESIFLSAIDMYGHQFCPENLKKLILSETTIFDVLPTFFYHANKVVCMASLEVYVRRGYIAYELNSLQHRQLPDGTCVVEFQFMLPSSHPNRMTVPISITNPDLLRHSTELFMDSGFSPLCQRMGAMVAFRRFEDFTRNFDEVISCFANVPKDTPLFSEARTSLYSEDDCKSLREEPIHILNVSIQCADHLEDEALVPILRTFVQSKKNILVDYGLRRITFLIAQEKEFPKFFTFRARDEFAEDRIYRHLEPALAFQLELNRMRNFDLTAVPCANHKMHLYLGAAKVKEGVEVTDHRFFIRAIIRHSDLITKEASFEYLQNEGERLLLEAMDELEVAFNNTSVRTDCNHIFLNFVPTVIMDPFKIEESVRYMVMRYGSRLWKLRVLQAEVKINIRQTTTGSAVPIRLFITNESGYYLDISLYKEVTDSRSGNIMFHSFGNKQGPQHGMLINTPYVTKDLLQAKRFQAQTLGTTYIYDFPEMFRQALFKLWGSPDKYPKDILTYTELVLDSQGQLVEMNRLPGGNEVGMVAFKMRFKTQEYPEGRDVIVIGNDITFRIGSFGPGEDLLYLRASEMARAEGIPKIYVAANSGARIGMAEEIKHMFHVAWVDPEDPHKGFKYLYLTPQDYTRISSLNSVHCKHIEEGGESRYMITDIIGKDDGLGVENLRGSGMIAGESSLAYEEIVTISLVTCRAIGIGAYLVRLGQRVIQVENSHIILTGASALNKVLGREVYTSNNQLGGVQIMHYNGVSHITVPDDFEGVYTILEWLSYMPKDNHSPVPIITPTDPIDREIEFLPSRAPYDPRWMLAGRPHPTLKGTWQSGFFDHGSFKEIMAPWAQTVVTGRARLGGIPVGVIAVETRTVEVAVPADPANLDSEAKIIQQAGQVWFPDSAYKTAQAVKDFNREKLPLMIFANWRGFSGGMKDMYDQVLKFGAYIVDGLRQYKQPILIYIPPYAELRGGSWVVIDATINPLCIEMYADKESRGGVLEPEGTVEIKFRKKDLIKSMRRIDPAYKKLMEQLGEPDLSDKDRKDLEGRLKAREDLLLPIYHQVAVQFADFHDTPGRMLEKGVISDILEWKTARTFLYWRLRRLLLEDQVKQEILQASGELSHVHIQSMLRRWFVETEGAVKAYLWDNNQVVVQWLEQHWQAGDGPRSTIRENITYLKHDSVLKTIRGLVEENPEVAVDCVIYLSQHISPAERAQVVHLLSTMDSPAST

| SMILES | IC50 [1] [nM] | IC50 [2] [nM] | other results |
| --- | --- | --- | --- |
| Cc1cc(C(=O)N2CCC3(CC2)CC(=O)c2cc(-c4ccn(C)n4)ccc2O3)cc2cn[nH]c12 | 6.1 | 31 |  |
| Cc1cc(C)c2c(c1)C(=O)CC1(CCN(C(=O)c3cccc4cn[nH]c34)CC1)O2 | > 1000 |  |  |
| Cc1cc(C(=O)N2CCC3(CC2)CC(=O)c2c(ccnc2OC(C)C)O3)cc2cn[nH]c12 | 4.5 | 30 |  |
| COc1cccc2c1C(=O)CC1(CCN(C(=O)c3ccc4nn[nH]c4c3)CC1)O2 | 505 | 2970 |  |
| Cc1ccc2cc(CC3CCN(C(=O)c4cccc(-c5cc[nH]n5)c4)CC3)ccc2n1 |  | 3010 | bioavailability [3]: 7%; Vd [4]: 2.8 L/kg; clearance [5]: 34.1 mL/min/kg; half-life [6]: 1.8 h; Cmax [7]: 91.5 ng/mL |
| CNC(=O)c1cc2cc(C(=O)N3CCC4(CC3)CC(=O)c3c(OC)cccc3O4)ccc2[nH]1 | 11 | 43 |  |
| Cc1ncc(-c2ccc3c(c2)C(=O)CC2(CCN(C(=O)c4cc(C)c5[nH]ncc5c4)CC2)O3)o1 | 39 | 17 |  |
| Cc1noc(C)c1-c1ccc2c(c1)C(=O)CC1(CCN(C(=O)c3cc(C)c4[nH]ncc4c3)CC1)O2 | 6.4 | 13 |  |
| Cn1cc(-c2cc3c(cn2)OC2(CCN(C(=O)c4ccc5nc(-c6ccn(C)n6)[nH]c5c4)CC2)CC3=O)cn1 |  | 975 |  |
| Cc1cc(C(=O)N2CCC3(CC2)CC(=O)c2cc(-c4cnn(C)c4)ncc2O3)cc2cn[nH]c12 |  | 24.6 |  |
| Cc1cc2c(cc1C)C(=O)CC1(CCN(C(=O)c3cccc4cn[nH]c34)CC1)O2 | 400 |  |  |
| COc1nc(C)cc2c1C(=O)CC1(CCN(C(=O)c3cc(C)c4[nH]ncc4c3)CC1)O2 | 48 | 34 |  |
| Cc1nc(-c2ccc3c(c2)C(=O)CC2(CCN(C(=O)c4cc(C)c5[nH]ncc5c4)CC2)O3)co1 | 30 | 19 |  |
| Cc1n[nH]c2c(C)cc(C(=O)N3CCC4(CC3)CC(=O)c3c(ccnc3OC(C)C)O4)cc12 | 20 | 12 | clearance [8]: 31 mL/min/kg; bioavailability [9]: 8%; half-life [10]: 6.1 h; Vd [11]: 3.3 L/kg; clearance [12]: 3.6 mL/min/kg; bioavailability [13]: 32%; half-life [14]: 1.4 h; bioavailability [15]: 52%; Vd [16]: 1.6 L/kg |
| Cc1cc(C(=O)N2CCC3(CC2)CC(=O)c2cc(-c4cc[nH]n4)ccc2O3)cc2cn[nH]c12 | 4.5 | 18 |  |
| COc1cccc2c1C(=O)CC1(CCN(C(=O)c3ccc4nc(-c5ccccc5)[nH]c4c3)CC1)O2 | 16 | 16 |  |
| COc1cccc2c1C(=O)CC1(CCN(C(=O)c3ccc4[nH]c(C(N)=O)nc4c3)CC1)O2 | 16 | 35 |  |
| COc1cccc2c1C(=O)CC1(CCN(C(=O)c3ccc4nc[nH]c4c3)CC1)O2 | 111 | 216 |  |
| Cc1ccc2cc(CC3CCN(C(=O)c4ccnc5ccccc45)CC3)ccc2n1 |  | 8910 |  |
| Cc1ccc2c(n1)C(=O)CC1(CCN(C(=O)c3cc(C)c4[nH]ncc4c3)CC1)O2 |  | 366 |  |
| Cc1n[nH]c2ccc(C(=O)N3CCC4(CC3)CC(=O)c3ncccc3O4)cc12 | 640 | 766 |  |
| COc1cccc2c1C(=O)CC1(CCN(C(=O)c3ccc4c(C)n[nH]c4c3)CC1)O2 | 164 | 220 |  |
| COc1cccc2c1C(=O)CC1(CCN(C(=O)c3cc(C)c4[nH]nc(C)c4c3)CC1)O2 | 11 | 42 |  |
| COc1cccc2c1C(=O)CC1(CCN(C(=O)c3ccc4nc(-c5ccncc5)[nH]c4c3)CC1)O2 | 51 | 60 |  |
| Cc1cc(C(=O)N2CCC3(CC2)CC(=O)c2ncccc2O3)cc2cn[nH]c12 |  | 154 |  |
| Cc1n[nH]c2c(C)cc(C(=O)N3CCC4(CC3)CC(=O)c3ncccc3O4)cc12 | 363 | 249 |  |
| COc1cccc2c1C(=O)CC1(CCN(C(=O)c3ccc4nc(-c5ccn(C)n5)[nH]c4c3)CC1)O2 |  | 19 |  |
| Cc1cc(C(=O)N2CCC3(CC2)CC(=O)c2cc(-c4cn[nH]c4)ccc2O3)cc2cn[nH]c12 |  | 7.4 |  |
| O=C1CC2(CCN(C(=O)c3cccc4cn[nH]c34)CC2)Oc2ccc(Cl)cc21 | 2130 |  |  |
| COc1cccc2c1C(=O)CC1(CCN(C(=O)c3cc(C)c4nc[nH]c4c3)CC1)O2 | 126 | 172 |  |

The next lines start with results.

| IC50 [1] [nM] | IC50 [2] [nM] | SMILES | other results |
| --- | --- | --- | --- |
| > 1000 | 663 | COc1cccc2c1C(=O)CC1(CCN(C(=O)c3ccc4[nH]c(C)nc4c3)CC1)O2 |  |
| 7.6 | 18 | Cc1cc(-c2ccc3c(c2)C(=O)CC2(CCN(C(=O)c4cc(C)c5[nH]ncc5c4)CC2)O3)n[nH]1 |  |
| 12 | 26 | COc1cccc2c1C(=O)CC1(CCN(C(=O)c3ccc4[nH]c(-c5ccccn5)nc4c3)CC1)O2 |  |
| > 1000 |  | COc1cccc2c1C(=O)CC1(CCN(C(=O)c3cccc4cn[nH]c34)CC1)O2 |  |
|  | 1350 | Cc1cc(C(=O)N2CCC3(CC2)CC(=O)c2nc(N)ccc2O3)cc2cn[nH]c12 |  |
|  | 3380 | Cc1ccc2cc(CC3CCN(C(=O)c4cccc5cn[nH]c45)CC3)ccc2n1 | bioavailability [3]: 45%; Vd [4]: 2.4 L/kg; clearance [5]: 44.3 mL/min/kg; half-life [6]: 1.7 h; Cmax [7]: 617 ng/mL |
|  | 1270 | Cc1ccc2cc(CC3CCN(C(=O)c4cccc(-c5cn[nH]c5)c4)CC3)ccc2n1 |  |
|  | 86 | COc1nccc2c1C(=O)CC1(CCN(C(=O)c3cc(C)c4[nH]ncc4c3)CC1)O2 |  |
| 98 | 23 | Cc1cc(C(=O)N2CCC3(CC2)CC(=O)c2c(ccnc2OCC(C)C)O3)cc2cn[nH]c12 |  |
|  | 61 | CCOc1nccc2c1C(=O)CC1(CCN(C(=O)c3cc(C)c4[nH]ncc4c3)CC1)O2 |  |
| 16 | 65 | COc1cccc2c1C(=O)CC1(CCN(C(=O)c3cc(C)c4[nH]c(C(N)=O)cc4c3)CC1)O2 |  |
| 48 | 22 | Cc1cc2c(cc1C)C(=O)CC1(CCN(C(=O)c3cc(C)c4[nH]ncc4c3)CC1)O2 |  |
| 6.5 | 104 | COc1cccc2c1C(=O)CC1(CCN(C(=O)c3cc(C)c4[nH]ncc4c3)CC1)O2 |  |
|  | 182 | COc1cc2c(cn1)OC1(CCN(C(=O)c3cc(C)c4[nH]ncc4c3)CC1)CC2=O |  |
| 151 | 102 | CCc1cc(C(=O)N2CCC3(CC2)CC(=O)c2c(OC)cccc2O3)cc2cn[nH]c12 |  |
|  | 7.5 | Cc1cc(C(=O)N2CCC3(CC2)CC(=O)c2cc(-c4cnn(C)c4)ccc2O3)cc2cn[nH]c12 |  |
| 19 | 26 | COc1cccc2c1C(=O)CC1(CCN(C(=O)c3ccc4nc(-c5cccnc5)[nH]c4c3)CC1)O2 |  |
|  | 101 | COc1cccc2c1C(=O)CC1(CCN(C(=O)c3ccc4nc(-c5ccnnc5)[nH]c4c3)CC1)O2 |  |
